Screens from PubChem BioAssay.
Platelet DG rel: modulates dense granule release in human platelets; human platelet-rich plasma, SFLLRN dense granule ATP release, luminescence; 300,000 compounds, 0.22% hits; inhibition, %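 (compounds screened at 7.5 µM in platelet-rich plasma)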;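 active = mean replicate score, as percent of positive control, at or above 50; inconclusive = mean below 50 but at least one replicate at or above 50; inactive = mean and every replicate below 50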
RanGTP-Impb inh: disruptors of Ran-importin-beta complex formation – biochemical, FRET, CFP-Ran, YFP-importin-beta, homogeneous, primary screen; AID 2216; inhibition, % (no concentration beside the values); 300,000 compounds, 1.1% hits; cell-free CFP-Ran/YFP-importin-beta FRET ratio;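 active = more than half of the replicate wells show a fall in the fluorescence ratio signal beyond about 16%, limit read from the data, passing the limit was not always enough; inconclusive = exactly half of the replicate wells pass the set limit; inactive = fewer than half of replicates pass the limit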;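 note: 0% = DMSO wells and 100% = Ran loaded with GDP instead of GTP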
Runt-CBFb FRET: inhibitors of human RUNX1 Runt domain binding to CBFb. Cerulean-Runt/Venus-CBFb FRET ratio 530/480, 1 h. Q01196+Q13951. inhibition, % at 20 µM. 220,000 compounds, 0.46% hits;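 active = inhibition over about 50% at 20 µM in the single-dose screen, limit read from the data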;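 note: 0% = DMSO wells and 100% = excess unlabeled CBFb competitor control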
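Measured by: fluorescence energy transfer, 422 nm excitation, 530/480 nm emission; Assay system: Cerulean-Runt domain; Medium: Tris pH 7.5 buffer with BSA; Measure: loss of energy transfer signal; Controls: 5 µM unlabeled CBFb as full-inhibition high control; Incubation: protein complex preformed 1 h, compound exposure 1 h, room temperature, dark.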
Runt-SMMHC FRET: blocks binding of human RUNX1 Runt domain to CBFb-SMMHC | Q01196+Q13951 | Cerulean-Runt/Venus-CBFb-SMMHC FRET ratio 530/480, 1 h | inhibition, % at 20 µM | 220,000 compounds, 0.74% hits;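 active = mean inhibition across duplicate retests at 20 µM reaching about 50%, limit read from the data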;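 note: 0% = DMSO wells and 100% = wells with excess untagged CBFb-SMMHC; inhibitors lower the FRET ratio by blocking Runt binding to CBFb-SMMHC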
Rce1 inh: yeast Ras-converting enzyme inhibition. Q03530. yeast membranes, quenched prenylated peptide cleavage fluorescence. calls only. 290,000 compounds, 0.27% hits. AID 2563;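 active = fall in fluorescence gain of 50% or more versus controls, with final raw signal at or below 3038400; inconclusive = same 50% fall but final raw signal above 3038400; inactive = fall in fluorescence gain under 50%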;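 note: plate controls were neutral control wells for no effect and wells lacking membranes for full effect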
Target sequence (Q03530 whole entry, looked up): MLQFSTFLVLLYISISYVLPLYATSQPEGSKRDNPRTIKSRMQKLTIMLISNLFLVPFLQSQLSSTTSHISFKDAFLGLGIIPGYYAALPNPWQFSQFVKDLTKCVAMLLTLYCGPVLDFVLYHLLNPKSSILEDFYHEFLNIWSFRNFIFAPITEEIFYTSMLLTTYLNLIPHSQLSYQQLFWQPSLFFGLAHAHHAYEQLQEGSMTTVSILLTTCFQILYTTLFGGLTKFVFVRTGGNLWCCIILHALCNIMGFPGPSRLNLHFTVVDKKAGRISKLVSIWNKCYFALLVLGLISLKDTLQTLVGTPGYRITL
* = called active by the depositor; i = inactive; ? = inconclusive; . = no result given; + = active, no number. This is a sample that favours compounds with a hit; in the whole collection about 1.8% have one here.

SMILES	Platelet DG rel	RanGTP-Impb inh	Runt-CBFb FRET	Runt-SMMHC FRET	Rce1 inh
COc1ccc(OC)c(CN2CCN(Cc3cc(=O)oc4cc(O)ccc34)CC2)c1	3	61*	.	.	i
COc1c(O)c(=O)n2c3ccccc3c3ccnc1c32	0	-5	.	.	i
CNc1nc2c3ccccc3n(C(C)=O)c2s1	50*	0	2	0	i
O=C(O)CCC(=O)Nc1nc2nc(-c3ccccc3)cc(-c3ccccc3)n2n1	16	0	-1	-9	+
O=C(O)c1ccccc1C(=O)Nc1nccs1	-3	-2	0	1	i
CCOc1cc(N2CCOCC2)c(OCC)cc1NC(=O)COC(=O)[C@@H]1CCCN1S(=O)(=O)c1ccccc1F	23	0	1	2	i
Cn1c(/C=C/c2ccccc2)nc2ccccc21	81*	1	0	4	?
N#C/C(=C/c1ccc(N2CCCCCC2)o1)c1ccc(F)cc1	16	27*	.	.	i
Fc1cccc(NC(=S)NNc2c3ccccc3nc3ccccc23)c1	-3	-1	88*	87*	i
COc1cc2c(cc1OC)C1(Nc3c-2c(Cc2ccccc2)nn3-c2ccccc2)C(=O)Nc2ccccc21 (stereo not given)	11	24*	2	-3	i
Cc1cccnc1NC(=O)CCc1c[nH]c2ccccc12	-32	1	.	.	i
O=C1CN(C(=O)NCC(=O)N2CCCC2)c2ccccc2N1	-24	3	.	.	+
Cc1ccc(NC(=O)C(=O)Nc2ccc(C)cn2)nc1	-2	-2	0	0	i
O=S(=O)(c1ccccc1F)N1CCC(c2nc3ccccc3[nH]2)CC1	1	6	.	.	i
CCCCN1C(=S)NC[C@@H]1Cc1cccc2ccccc12	2	1	0	-1	i
CN(C)/C=N/C1=C(C#N)C(c2ccc(Br)cc2)c2ccc3ccccc3c2O1 (stereo not given)	0	21*	.	.	i
CCOC(=O)c1cnc(COc2ccc(OC)cc2)[nH]c1=O	-26	1	2	-2	i
N#C[C@H]1[C@H](c2ccccc2)[C@](C#N)(C(=O)c2ccccc2)[C@@H]2C=Cc3ccccc3N21	-8	47*	5	7	i
Cc1ccc(C)c(CN2CCN(c3ncccn3)CC2)c1	-5	-1	.	.	i
CC1CN(Cc2cc(=O)oc3cc(O)c(Cl)cc23)CC(C)O1 (stereo not given)	4	61*	.	.	i
CCOC(=O)c1cc(-c2ccccc2)nc2nc(N3CCCCC3)sc12	1	12	37	96	i
COCC(C)N1CCC(n2nccc2NC(=O)CCOc2ccccc2)CC1 (stereo not given)	-7	4	.	.	.
CC(NS(=O)(=O)c1ccc(F)cc1)C(=O)Nc1ccc2c(c1)OCCO2 (stereo not given)	2	?	.	.	i
CSc1nc(NCC(C)O)c2c3c(sc2n1)CN(C)CC3 (stereo not given)	8	3	.	.	+
Cc1cccc(C)c1Nc1nnc(SC/C(O)=C(\C#N)c2nc3ccccc3[nH]2)s1	2	11	9	23	i
SMILES	Platelet DG rel	RanGTP-Impb inh	Runt-CBFb FRET	Runt-SMMHC FRET	Rce1 inh
CCS(=O)(=O)Nc1ccc(-c2nnc(SCC(=O)OC)o2)cc1	50*	1	-3	-2	i
CCN(CC)S(=O)(=O)c1ccc(C(=O)OC2CCCCC2CN(C)C)cc1 (stereo not given)	-1	26*	0	4	i
COC(=O)C1=CN(C(C)C)C=C(C(=O)OC)C1c1cc2c(cc1Br)OCO2	0	30*	12	118*	i
CCc1noc(C)c1C(=O)N(CC)c1nc2c(C)cccc2s1	0	-1	.	.	i
COc1cc(/C=C(\C#N)C(=O)Nc2cccc(C(=O)O)c2)ccc1OCc1ccc(F)cc1	-1	4	.	.	i
N#Cc1c(N)n(-c2ccccc2N)c2nc3ccccc3nc12	-6	3	9	7	.
CCN(CC)CCNC(=O)C1CCN(S(=O)(=O)c2c(C)noc2/C=C/c2ccccc2F)CC1	4	6	.	.	i
COc1cc(C2C(C#N)=C(N)N(Nc3ccccc3)C3=C2C(=O)CC(C)(C)C3)ccc1OCc1ccccc1 (stereo not given)	14	5	18	32	i
Cc1cc(C)cc(OCC(=O)OCC(=O)c2cc(C)n(C3CC3)c2C)c1	-21	6	.	.	i
Cc1occc1C(=O)N/N=C/c1ccc(N(C)C)cc1	78*	?	4	6	i
Cc1ccc(CCNC(=O)c2cc(S(=O)(=O)N3CCCC3)cn2C)cc1	4	-2	.	.	i
CC(=O)C(C)Oc1ccc2c3c(c(=O)oc2c1)CCCC3 (stereo not given)	2	0	8	26	+
COc1cc(/C=N/N=C(\N)c2nonc2N)cc(OC)c1O	16	6	18	1	i
COc1ccccc1Oc1c(C)oc2c(CN3CCN(CCO)CC3)c(O)ccc2c1=O	10	-1	2	2	+
COC(=O)C1=CN(Cc2ccc(C)cc2)C=C(C(=O)OC)C1c1cc(OC)c(OC)c(OC)c1	5	8	.	.	i
COc1ccc(-n2nc(C(=O)NCC(=O)N3CCC(C)CC3)c3ccccc3c2=O)cc1	3	2	.	.	+
Cc1nc(N2CCCCC2)c2c(C)c(C(=O)Nc3ccccc3C(F)(F)F)sc2n1	-1	?	-5	0	+
Cc1cc(C)nc(N/N=C/c2sccc2C)n1	9	-3	3	-4	i
CCCCCCCCC[n+]1cccc2c3ccccc3ccc21	87*	3	0	1	i
Cc1cccn2c(=O)c3cc(C#N)c(=O)n(-c4c(C)n(C)n(-c5ccccc5)c4=O)c3nc12	1	2	14	49	.
COc1cc(/C=C2\Oc3cc(O)ccc3C2=O)ccc1O	5	2	11	78*	i
C#C[C@]1(O)CC[C@H]2[C@@H]3CCC4=Cc5oncc5C[C@]4(C)[C@H]3CC[C@@]21C	0	4	.	.	i
CCCCN(CC)C(=O)c1cc2cc3ccc(OC)cc3nc2o1	1	59*	-5	3	i
COC(=O)c1ccc(OCC(=O)NC2CCCCCC2)cc1	0	4	.	.	i
Nc1ccc2c(c1)N=[N+]([O-])c1cc(N)ccc1C2	-1	32*	1	-3	i
COc1ccc2nc(C)c(C(N)=O)cc2c1	2	?	0	2	i
COC(=O)C1=CN(c2ccc(F)cc2)C=C(C(=O)OC)C1c1cccc([N+](=O)[O-])c1	1	0	.	.	i
